From ChEMBL document CHEMBL2321702, “Synthesis and antimalarial efficacy of two-carbon-linked, artemisinin-derived trioxane dimers in combination with known antimalarial drugs” (J Med Chem, 2013)

How the values were obtained:
Plasmodium berghei [1] = test: Antimalarial activity against Plasmodium berghei ANKA infected in C57BL/6J mouse assessed as average survival time at 6 mg/kg, po in presence of lumefantrine (reference value: 8.8 days); assay type: functional
Procedure, shortened: (§1)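 P. berghei ANKA infection (2×10^7 parasitized erythrocytes) in male C57BL/6J mice, four per group. A single oral dose was given 24 h post-infection: trioxane 6 mg/kg plus lumefantrine 18 mg/kg. Day-3 blood parasitemia was compared with vehicle mice, and survival was tracked up to 60 days.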

Plasmodium berghei [2] = test: Antimalarial activity against Plasmodium berghei ANKA infected in C57BL/6J mouse assessed as suppression of blood parasitemia level at 6 mg/kg, po measured on day 3 relative to vehicle-treated control in presence of lumefantrine; assay type: functional; procedure, shortened: as §1
Plasmodium berghei [3] = test: Antimalarial activity against Plasmodium berghei ANKA infected in C57BL/6J mouse assessed as average survival time at 150 mg/kg, po (reference value: 8.8 days); assay type: functional
Procedure, shortened: (§2)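 Single-dose oral monotherapy without adjuvant, at 120 or 150 mg/kg, given by gavage 24 h after infecting male C57BL/6J mice (four per group) with 2×10^7 P. berghei ANKA-parasitized erythrocytes. Blood parasitemia was measured on day 3 relative to vehicle controls. Survival was recorded over a 60-day study.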

Plasmodium berghei [4] = test: Antimalarial activity against Plasmodium berghei ANKA infected in C57BL/6J mouse assessed as average survival time at 6 mg/kg, po in presence of mefloquine (reference value: 8.8 days); assay type: functional
Procedure, shortened: (§3)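 Male C57BL/6J mice (5 weeks old, about 20 g; four per group) were infected with P. berghei ANKA (2×10^7 parasitized erythrocytes). After 24 h, each received a single 200 μL oral gavage of trioxane 6 mg/kg plus mefloquine hydrochloride 18 mg/kg in 7:3 Tween:EtOH diluted with water. Blood parasitemia was read on day 3, and survival was followed to day 60 against untreated mice.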

Mus musculus = test: Toxicity in po dosed C57BL/6J mouse infected with Plasmodium berghei ANKA assessed as average body weight gain measured on day 3 (reference value: 7.7 g); assay type: organism-based; conditions: in vivo
Plasmodium berghei [5] = test: Antimalarial activity against Plasmodium berghei ANKA infected in C57BL/6J mouse assessed as suppression of blood parasitemia level at 6 mg/kg, po measured on day 3 relative to vehicle-treated control in presence of mef-HCl; assay type: functional; procedure, shortened: as §3
Plasmodium berghei [6] = test: Antimalarial activity against Plasmodium berghei ANKA infected in C57BL/6J mouse assessed as suppression of blood parasitemia level at 6 mg/kg, po measured on day 3 relative to vehicle-treated control in presence of mefloquine; assay type: functional; procedure, shortened: as §3
Plasmodium berghei [7] = test: Antimalarial activity against Plasmodium berghei ANKA infected in C57BL/6J mouse assessed as average survival time at 6 mg/kg, po in presence of Mef-HCl (reference value: 7.3 days); assay type: functional; procedure, shortened: as §3
Plasmodium berghei [8] = test: Antimalarial activity against Plasmodium berghei ANKA infected in C57BL/6J mouse assessed as suppression of blood parasitemia level at 150 mg/kg, po measured on day 3 relative to vehicle-treated control; assay type: functional; procedure, shortened: as §2
Plasmodium berghei [9] = test: Antimalarial activity against Plasmodium berghei ANKA infected in C57BL/6J mouse assessed as average survival time at 120 mg/kg, po (reference value: 7.3 days); assay type: functional; procedure, shortened: as §2
Plasmodium berghei [10] = test: Antimalarial activity against Plasmodium berghei ANKA infected in C57BL/6J mouse assessed as suppression of blood parasitemia level at 120 mg/kg, po measured on day 3 relative to vehicle-treated control; assay type: functional; procedure, shortened: as §2

With CO/N=C(/C[C@H]1O[C@@H]2O[C@@]3(C)CC[C@H]4[C@H](C)CC[C@@H]([C@H]1C)[C@@]24OO3)[C@H]1O[C@@H]2O[C@@]3(C)CC[C@H]4[C@H](C)CC[C@@H]([C@H]1C)[C@@]24OO3 the MST (Plasmodium berghei [1]) was 26.3 days, the Activity (Plasmodium berghei [2]) was >99.9% and the MST (Plasmodium berghei [3]) was 8.3 days. For the same compound, the MST (Plasmodium berghei [4]) was 49 days, the Activity (Mus musculus) was 10.7 g and the Activity (Plasmodium berghei [5]) was >99.9%. The Activity (Plasmodium berghei [6]) was >99.9%, the MST (Plasmodium berghei [7]) was 60 days and the Activity (Plasmodium berghei [8]) was 98%.
C[C@H]1[C@@H](/C(C[C@H]2O[C@@H]3O[C@@]4(C)CC[C@H]5[C@H](C)CC[C@@H]([C@H]2C)[C@@]35OO4)=N\OCC2CC2)O[C@@H]2O[C@@]3(C)CC[C@H]4[C@H](C)CC[C@@H]1[C@@]24OO3 was tested, and the MST (Plasmodium berghei [4]) was 41 days and the Activity (Plasmodium berghei [6]) was >99.9%.
For CCOP(=O)(OCC)O/N=C(/C[C@H]1O[C@@H]2O[C@@]3(C)CC[C@H]4[C@H](C)CC[C@@H]([C@H]1C)[C@@]24OO3)[C@H]1O[C@@H]2O[C@@]3(C)CC[C@H]4[C@H](C)CC[C@@H]([C@H]1C)[C@@]24OO3, the Activity (Plasmodium berghei [5]) was >99.9% and the MST (Plasmodium berghei [7]) was 21.5 days.
In the case of CC(=O)O/N=C(/C[C@H]1O[C@@H]2O[C@@]3(C)CC[C@H]4[C@H](C)CC[C@@H]([C@H]1C)[C@@]24OO3)[C@H]1O[C@@H]2O[C@@]3(C)CC[C@H]4[C@H](C)CC[C@@H]([C@H]1C)[C@@]24OO3, the Activity (Plasmodium berghei [5]) is reported as >99.9%.
C[C@H]1[C@@H](/C(C[C@H]2O[C@@H]3O[C@@]4(C)CC[C@H]5[C@H](C)CC[C@@H]([C@H]2C)[C@@]35OO4)=N\OC(=O)N(C)C)O[C@@H]2O[C@@]3(C)CC[C@H]4[C@H](C)CC[C@@H]1[C@@]24OO3 was tested, and the Activity (Plasmodium berghei [5]) was >99.9%.
For C[C@H]1[C@@H](C(=O)C[C@H]2O[C@@H]3O[C@@]4(C)CC[C@H]5[C@H](C)CC[C@@H]([C@H]2C)[C@@]35OO4)O[C@@H]2O[C@@]3(C)CC[C@H]4[C@H](C)CC[C@@H]1[C@@]24OO3, the Activity (Plasmodium berghei [5]) was >99.9%.
C#CCO/N=C(/C[C@H]1O[C@@H]2O[C@@]3(C)CC[C@H]4[C@H](C)CC[C@@H]([C@H]1C)[C@@]24OO3)[C@H]1O[C@@H]2O[C@@]3(C)CC[C@H]4[C@H](C)CC[C@@H]([C@H]1C)[C@@]24OO3 was tested, and the MST (Plasmodium berghei [1]) was 60 days, the Activity (Plasmodium berghei [2]) was >99.9% and the MST (Plasmodium berghei [3]) was 46.8 days. For the same compound, the Activity (Mus musculus) was 12 g, the Activity (Plasmodium berghei [5]) was >99.9% and the Activity (Plasmodium berghei [6]) was >99.9%. The MST (Plasmodium berghei [7]) was 60 days and the Activity (Plasmodium berghei [8]) was >99.9%.
For C[C@H]1[C@@H](/C(C[C@H]2O[C@@H]3O[C@@]4(C)CC[C@H]5[C@H](C)CC[C@@H]([C@H]2C)[C@@]35OO4)=N\OC(C)(C)C)O[C@@H]2O[C@@]3(C)CC[C@H]4[C@H](C)CC[C@@H]1[C@@]24OO3, the Activity (Plasmodium berghei [6]) was >99.9%.
With C[C@H]1[C@@H](/C(C[C@H]2O[C@@H]3O[C@@]4(C)CC[C@H]5[C@H](C)CC[C@@H]([C@H]2C)[C@@]35OO4)=N\O)O[C@@H]2O[C@@]3(C)CC[C@H]4[C@H](C)CC[C@@H]1[C@@]24OO3 the Activity (Plasmodium berghei [5]) was >99.9% and the MST (Plasmodium berghei [7]) was 52.5 days.
With C=CCO/N=C(/C[C@H]1O[C@@H]2O[C@@]3(C)CC[C@H]4[C@H](C)CC[C@@H]([C@H]1C)[C@@]24OO3)[C@H]1O[C@@H]2O[C@@]3(C)CC[C@H]4[C@H](C)CC[C@@H]([C@H]1C)[C@@]24OO3 the MST (Plasmodium berghei [9]) was 40.3 days, the MST (Plasmodium berghei [1]) was 41.3 days and the Activity (Plasmodium berghei [2]) was >99.9%. For the same compound, the Activity (Plasmodium berghei [10]) was >99.9%, the MST (Plasmodium berghei [3]) was 46.8 days and the MST (Plasmodium berghei [4]) was 49 days. For the same compound, the Activity (Plasmodium berghei [5]) was >99.9%, the Activity (Plasmodium berghei [6]) was >99.9% and the MST (Plasmodium berghei [7]) was 40.3 days. The Activity (Plasmodium berghei [8]) was >99%.
In the case of COP(=O)(OC)O/N=C(/C[C@H]1O[C@@H]2O[C@@]3(C)CC[C@H]4[C@H](C)CC[C@@H]([C@H]1C)[C@@]24OO3)[C@H]1O[C@@H]2O[C@@]3(C)CC[C@H]4[C@H](C)CC[C@@H]([C@H]1C)[C@@]24OO3, the Activity (Plasmodium berghei [5]) is reported as >99.9% and the MST (Plasmodium berghei [7]) is reported as 56 days.
CO[C@H]1O[C@@H]2O[C@@]3(C)CC[C@H]4[C@H](C)CC[C@@H]([C@H]1C)[C@@]24OO3 [ARTEMETHER] was tested, and the MST (Plasmodium berghei [1]) was 19 days, the Activity (Plasmodium berghei [2]) was >99.9% and the Activity (Plasmodium berghei [5]) was >99.9%. For the same compound, the Activity (Plasmodium berghei [6]) was >99.9% and the MST (Plasmodium berghei [7]) was 40 days.
In the case of CO/N=C(\C[C@H]1O[C@@H]2O[C@@]3(C)CC[C@H]4[C@H](C)CC[C@@H]([C@H]1C)[C@@]24OO3)[C@H]1O[C@@H]2O[C@@]3(C)CC[C@H]4[C@H](C)CC[C@@H]([C@H]1C)[C@@]24OO3, the MST (Plasmodium berghei [4]) is reported as 37 days and the Activity (Plasmodium berghei [6]) is reported as >99.9%.
